Numbering of substitutions follows the chain as printed. Where two headings read alike, the source gives them in different places.
Tests used:
β-glucosidase (almond) = test: Glycosidase inhibition assay, β-glucosidase; assay type: biochemical; details: substrate at Km; for β-Glc % Ra (% remaining activity at 100 µM): 100 µM compound; for IC50: read-out: β-Glc IC50
Procedure, shortened: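 Enzyme is added last; incubation is 4–5 min at room temperature, then 0.2 M sodium borate (pH 9.8) quenches. Absorbance at 405 nm gives % remaining activity at 100 µM compound. IC50 comes from non-linear fitting of relative activity versus concentration to a Hill-slope equation.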

[1] = biological target: β-galactosidase (Escherichia coli) (Escherichia coli, UniProt P00722); test: biochemical; details: for remaining activity at 100 µM: read-out: β-Gal % Ra (% remaining activity at 100 µM); for β-Gal % Ra (% remaining activity at 100 µM): 100 µM compound
Sequence of β-galactosidase (Escherichia coli) (P00722 2-1024): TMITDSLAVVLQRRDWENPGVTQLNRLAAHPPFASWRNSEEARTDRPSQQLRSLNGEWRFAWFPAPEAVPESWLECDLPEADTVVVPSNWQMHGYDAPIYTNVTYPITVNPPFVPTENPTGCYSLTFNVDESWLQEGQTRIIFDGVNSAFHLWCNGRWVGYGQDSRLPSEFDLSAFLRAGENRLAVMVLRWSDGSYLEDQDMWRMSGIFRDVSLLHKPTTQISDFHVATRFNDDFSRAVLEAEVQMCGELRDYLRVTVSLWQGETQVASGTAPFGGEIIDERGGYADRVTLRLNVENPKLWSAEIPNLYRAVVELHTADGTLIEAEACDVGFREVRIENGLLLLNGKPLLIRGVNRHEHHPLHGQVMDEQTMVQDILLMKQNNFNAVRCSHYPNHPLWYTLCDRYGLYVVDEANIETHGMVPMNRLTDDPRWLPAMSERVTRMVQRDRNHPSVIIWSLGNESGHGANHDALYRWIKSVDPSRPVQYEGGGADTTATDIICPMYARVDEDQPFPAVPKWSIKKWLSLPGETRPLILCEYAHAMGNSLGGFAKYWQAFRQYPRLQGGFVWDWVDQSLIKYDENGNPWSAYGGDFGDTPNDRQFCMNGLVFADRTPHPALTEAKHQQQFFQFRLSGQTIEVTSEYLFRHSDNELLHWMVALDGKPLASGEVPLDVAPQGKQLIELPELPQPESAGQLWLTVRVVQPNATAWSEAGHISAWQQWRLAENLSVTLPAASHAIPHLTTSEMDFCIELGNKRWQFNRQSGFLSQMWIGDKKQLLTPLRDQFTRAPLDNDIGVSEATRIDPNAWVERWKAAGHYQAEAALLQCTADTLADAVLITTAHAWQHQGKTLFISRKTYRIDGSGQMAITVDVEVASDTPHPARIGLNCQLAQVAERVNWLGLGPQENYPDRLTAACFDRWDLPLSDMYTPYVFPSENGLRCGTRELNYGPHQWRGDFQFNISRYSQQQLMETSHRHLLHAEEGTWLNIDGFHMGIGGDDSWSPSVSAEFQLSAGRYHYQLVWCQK

[2] = biological target: T1, testicular β-glucosidase 2 (Rattus norvegicus, UniProt Q5M868); test: Testicular glucosidase assay; assay type: biochemical, Long Evans (LE) rat
T1 sequence (Q5M868 1-912): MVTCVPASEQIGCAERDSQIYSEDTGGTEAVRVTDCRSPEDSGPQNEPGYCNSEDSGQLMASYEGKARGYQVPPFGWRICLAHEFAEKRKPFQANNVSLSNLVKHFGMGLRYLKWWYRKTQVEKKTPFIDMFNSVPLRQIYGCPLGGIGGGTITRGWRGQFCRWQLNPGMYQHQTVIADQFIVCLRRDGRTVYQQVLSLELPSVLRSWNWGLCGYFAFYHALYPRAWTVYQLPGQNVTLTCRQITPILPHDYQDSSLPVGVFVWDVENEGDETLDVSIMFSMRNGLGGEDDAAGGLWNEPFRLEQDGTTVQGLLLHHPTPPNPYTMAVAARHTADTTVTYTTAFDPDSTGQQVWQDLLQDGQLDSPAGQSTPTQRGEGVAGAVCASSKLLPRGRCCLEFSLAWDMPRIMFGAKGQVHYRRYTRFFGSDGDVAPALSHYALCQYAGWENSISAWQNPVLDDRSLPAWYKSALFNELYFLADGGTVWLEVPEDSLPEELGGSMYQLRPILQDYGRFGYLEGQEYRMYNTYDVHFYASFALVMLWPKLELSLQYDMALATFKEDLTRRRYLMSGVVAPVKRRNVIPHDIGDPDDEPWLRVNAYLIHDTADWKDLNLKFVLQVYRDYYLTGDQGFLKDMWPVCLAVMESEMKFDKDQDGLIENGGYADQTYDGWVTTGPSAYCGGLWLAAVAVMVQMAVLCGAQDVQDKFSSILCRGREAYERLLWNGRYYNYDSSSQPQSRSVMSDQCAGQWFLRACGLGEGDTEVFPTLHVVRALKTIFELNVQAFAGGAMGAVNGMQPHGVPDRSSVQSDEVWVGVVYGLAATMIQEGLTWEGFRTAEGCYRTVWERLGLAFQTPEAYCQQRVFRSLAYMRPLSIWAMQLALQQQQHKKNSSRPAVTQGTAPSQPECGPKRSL

[3] = biological target: T2, α-mannosidase (jack bean) (Canavalia ensiformis, UniProt C0HJB3); test: Glycosidase inhibition assay, α-mannosidase; assay type: biochemical; details: for remaining activity at 100 µM: read-out: α-Man % Ra (% remaining activity at 100 µM); for α-Man % Ra (% remaining activity at 100 µM): 100 µM compound, substrate at Km
T2 sequence (C0HJB3 1-562 limits assumed): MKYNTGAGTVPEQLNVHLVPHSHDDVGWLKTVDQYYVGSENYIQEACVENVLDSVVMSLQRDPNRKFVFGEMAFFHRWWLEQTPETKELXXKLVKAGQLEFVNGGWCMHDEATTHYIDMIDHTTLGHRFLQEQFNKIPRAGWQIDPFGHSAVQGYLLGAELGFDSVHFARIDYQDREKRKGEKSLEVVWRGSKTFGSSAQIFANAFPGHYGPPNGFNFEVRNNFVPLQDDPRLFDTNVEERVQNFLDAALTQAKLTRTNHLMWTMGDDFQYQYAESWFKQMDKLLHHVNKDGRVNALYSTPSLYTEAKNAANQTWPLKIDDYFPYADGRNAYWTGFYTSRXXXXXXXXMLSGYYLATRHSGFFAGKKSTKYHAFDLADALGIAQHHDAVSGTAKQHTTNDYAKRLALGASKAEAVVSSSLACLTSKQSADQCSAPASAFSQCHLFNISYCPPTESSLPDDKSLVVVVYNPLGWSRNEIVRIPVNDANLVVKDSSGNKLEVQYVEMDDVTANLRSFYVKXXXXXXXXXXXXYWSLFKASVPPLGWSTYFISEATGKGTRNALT
T2 sequence (C0HJB3 563-981 partner limits assumed): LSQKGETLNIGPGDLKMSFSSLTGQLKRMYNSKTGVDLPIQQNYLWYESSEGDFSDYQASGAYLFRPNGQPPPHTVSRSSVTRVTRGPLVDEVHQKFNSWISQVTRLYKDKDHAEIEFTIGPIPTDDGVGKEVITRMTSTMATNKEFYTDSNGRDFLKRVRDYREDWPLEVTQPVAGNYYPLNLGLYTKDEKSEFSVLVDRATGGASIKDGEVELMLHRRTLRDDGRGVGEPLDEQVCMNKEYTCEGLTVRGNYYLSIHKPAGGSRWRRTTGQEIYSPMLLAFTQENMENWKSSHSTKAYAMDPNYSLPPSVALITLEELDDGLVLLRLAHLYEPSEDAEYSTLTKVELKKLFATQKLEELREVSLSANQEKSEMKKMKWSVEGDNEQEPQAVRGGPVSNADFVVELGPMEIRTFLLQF
Procedure, shortened: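 Enzyme starts the reaction with test compound at 100 µM. After 4–5 min at room temperature, 0.2 M sodium borate (pH 9.8) quenches it. Absorbance is read at 405 nm and reported as % remaining activity.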

[4] = biological target: α-galactosidase (green coffee beans) (Coffea arabica, UniProt Q42656); test: biochemical; details: for remaining activity at 100 µM: read-out: α-Gal % Ra (% remaining activity at 100 µM); for α-Gal % Ra (% remaining activity at 100 µM): 100 µM compound, substrate at Km
Sequence of α-galactosidase (green coffee beans) (Q42656 16-378): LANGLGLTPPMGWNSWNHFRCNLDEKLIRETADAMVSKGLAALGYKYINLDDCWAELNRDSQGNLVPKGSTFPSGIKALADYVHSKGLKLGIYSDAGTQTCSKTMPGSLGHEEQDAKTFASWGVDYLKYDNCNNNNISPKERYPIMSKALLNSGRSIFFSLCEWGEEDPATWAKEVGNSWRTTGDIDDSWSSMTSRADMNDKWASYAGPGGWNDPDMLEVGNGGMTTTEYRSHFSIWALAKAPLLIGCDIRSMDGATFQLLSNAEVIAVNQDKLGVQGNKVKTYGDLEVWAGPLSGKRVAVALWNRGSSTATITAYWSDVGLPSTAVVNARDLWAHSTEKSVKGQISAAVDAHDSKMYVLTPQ

[5] = system: α-glucosidase (Saccharomyces cerevisiae); test: Glycosidase inhibition assay, α-glucosidase; assay type: biochemical; details: substrate at Km; for α-Glc % Ra (% remaining activity at 100 µM): 100 µM compound
[6] = biological target: T3, ceramide-specific glucosyltransferase (Mus musculus, UniProt O88693); test: Ceramide-specific glucosyltransferase assay, mouse testicular microsomes; assay type: biochemical, C57BL/6 mouse; details: mouse testicular microsomes, n.i. = no inhibition at 1000 µM concentration; for IC50: read-out: ceramide-specific glucosyltransferase IC50 (C57BL/6, mouse)
T3 sequence (O88693 1-394): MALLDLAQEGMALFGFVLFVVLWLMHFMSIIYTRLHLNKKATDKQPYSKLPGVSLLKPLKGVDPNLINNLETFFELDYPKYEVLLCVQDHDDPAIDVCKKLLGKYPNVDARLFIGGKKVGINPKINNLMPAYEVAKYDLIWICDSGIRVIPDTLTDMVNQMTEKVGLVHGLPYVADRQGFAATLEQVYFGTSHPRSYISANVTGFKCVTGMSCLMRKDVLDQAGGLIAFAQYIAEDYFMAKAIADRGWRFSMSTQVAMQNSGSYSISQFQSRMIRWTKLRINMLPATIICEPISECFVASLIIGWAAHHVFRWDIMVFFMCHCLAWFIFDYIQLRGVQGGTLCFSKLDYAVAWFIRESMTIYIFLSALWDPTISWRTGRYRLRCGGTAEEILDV

[7] = system: β-mannosidase (Roman snail); test: Glycosidase inhibition assay, β-mannosidase; assay type: biochemical; details: 100 µM compound; substrate at Km
Procedure, shortened: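 Test compound is at 100 µM. Enzyme addition starts the reaction, which runs 4–5 min at room temperature before quenching with 0.2 M sodium borate (pH 9.8). Absorbance is read at 405 nm and given as % remaining activity.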

[8] = biological target: T4, ceramide-specific glucosyltransferase (Rattus norvegicus, UniProt Q9R0E0); test: Ceramide-specific glucosyltransferase assay, rat testicular microsomes; assay type: biochemical, Long Evans (LE) rat; details: rat testicular microsomes, n.i. = no inhibition at 1000 µM concentration; for IC50: read-out: ceramide-specific glucosyltransferase IC50 (LE rat)
T4 sequence (Q9R0E0 1-394): T3 sequence (O88693 1-394) with D96E, K164R, R249K, T377A

Structure (SMILES)	β-Glc % Ra (% remaining activity at 100 µM) (β-glucosidase (almond))	remaining activity at 100 µM [1]	IC50 (β-glucosidase (almond))	α-Glc % Ra (% remaining activity at 100 µM) [5]	ceramide-specific glucosyltransferase IC50 (C57BL/6, mouse) [6]	β-Man % Ra (% remaining activity at 100 µM) [7]	β-Gal % Ra (% remaining activity at 100 µM) ([1]; substrate at Km)	α-Man % Ra (% remaining activity at 100 µM) [3]	α-Gal % Ra (% remaining activity at 100 µM) [4]	other results
O[C@H]1[C@H](O)[C@@H](O)CN2CC[C@H](O)[C@H]12 [Castano., castanospermine, reference compound]	13.5%									
CCCCN1CCC[C@@H](O)[C@H](O)[C@@H](O)C1 [Compound 1, (3S,4S,5R)-1-Butylazocane-3,4,5-triol]	37%	98%	87 µM	93%	n.i.	100%				β-glucosidase 2 IC50 (LE rat) ([2]; rat testicular microsomes, n.i. = no inhibition at 1000 µM concentration): did not show inhibitory activity and n.i.; remaining activity at 100 µM [3]: 100%; remaining activity at 100 µM [4]: 100%; ceramide-specific glucosyltransferase IC50 (LE rat) [8]: n.i.
CCCCCCCCCN1CCC[C@@H](O)[C@H](O)[C@@H](O)C1 [Compound 2, (3S,4S,5R)-1-Nonylazocane-3,4,5-triol]	43%	92%	92 µM	84%	n.i.	93%				IC50 [2]: 803 µM; remaining activity at 100 µM [3]: 100%; remaining activity at 100 µM [4]: 100%; ceramide-specific glucosyltransferase IC50 (LE rat) [8]: n.i.
CCCCN1C/C=C\[C@@H](O)[C@H](O)[C@@H](O)C1 [Compound 3, (3S,4S,5R,Z)-1-Butyl-1,2,3,4,5,8-hexahydroazocine-3,4,5-triol]	52%	94%	105 µM	81%	n.i.	99%				remaining activity at 100 µM [3]: 100%; remaining activity at 100 µM [4]: 100%; ceramide-specific glucosyltransferase IC50 (LE rat) [8]: n.i.
CCCCCCCCCN1C[C@@H](O)[C@@H](O)[C@@H](O)[C@H](O)[C@@H](O)C1 [Compound 6, (3S,4R,5S,6R,7R)-1-Nonylazocane-3,4,5,6,7-pentaol]	85%			84%	n.i.	99%	92%	100%	100%	IC50 [8]: 127 µM
CCCCN1[C@H](CO)[C@@H](O)[C@@H]1CO [Compound 24, ((2R,3s,4S)-1-Butyl-3-hydroxyazetidine-2,4-diyl)dimethanol]	101%			65%		113%	109%	99%	106%	IC50 [6]: > 300 µM; IC50 [8]: > 300 µM
CCCCCCCCCN1[C@H](CO)[C@@H](O)[C@@H]1CO [Compound 25, ((2R,3s,4S)-3-Hydroxy-1-nonylazetidine-2,4-diyl)dimethanol]	26%		20 µM			76%	107%	92%	66%	IC50 ([5]; read-out: α-Glc IC50): 0.6 µM; IC50 [6]: 44 µM; IC50 [8]: 91 µM
OC[C@H]1NC[C@H](O)[C@@H](O)[C@H]1O [DGJ, 1-deoxygalactonojirimycin, reference compound]							23%		0.05%	IC50 ([1]; read-out: β-Gal IC50, substrate at Km): 40 µM
OC[C@H]1NC[C@@H](O)[C@@H](O)[C@@H]1O [DMJ, 1-deoxymannojirimycin, reference compound]						77%		75%		
OC[C@H]1NC[C@H](O)[C@@H](O)[C@@H]1O [DNJ, 1-deoxynojirimycin, reference compound]				34%						
CCCCN1C[C@H](O)[C@@H](O)[C@@H](O)[C@H]1CO [NB-DGJ, N-butyldeoxygalactonojirimycin, reference compound]		9.6%								IC50 [1]: 6 µM

From paper PMC3431965 (The Journal of organic chemistry, 2012)
